# According to ChEMBL document CHEMBL2176996, “Synthesis and structure-affinity relationships of selective high-affinity 5-HT(4) receptor antagonists: application to the design of new potential single photon emission computed tomography tracers” (J Med Chem, 2012):
# The source made the active and inactive calls. No cut-off for these calls is given here.
# Tests used:
# [1] = target: 5-hydroxytryptamine receptor 4 (Cavia porcellus, UniProt O70528); experiment: Displacement of [3H]GR113808 from 5HT4R in guinea pig striatal membranes; assay type: cell membranes, Striatum, Membrane
# [2] = target: 5-hydroxytryptamine receptor 4 (Cavia porcellus) (UniProt O70528); experiment: Displacement of [3H]GR113808 from 5HT4R in guinea pig striatal membranes at 1 uM; assay type: cell membranes; conditions: Striatum, Membrane
# In short: (§1)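 Native 5-HT4R in male guinea pig striatal membranes (HEPES 50 mM pH 7.4); 600 µg membrane incubated in duplicate with [3H]GR 113808 at 0.1 nM final, 37 °C, 30 min; filtration on PEI-soaked GF/B filters, cold buffer washes.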
# [3] = target: 5-hydroxytryptamine receptor 4 (Cavia porcellus) (UniProt O70528); experiment: Displacement of [3H]GR113808 from 5HT4R in guinea pig striatal membranes at 10 nM; assay type: cell membranes; conditions: Striatum, Membrane; in short: as §1
# [4] = target: 5-hydroxytryptamine receptor 2A (Homo sapiens, UniProt P28223); experiment: Binding affinity to human 5HT2A by Cerep protocol based assay
# [5] = target: T1, 5-hydroxytryptamine receptor 1A (Homo sapiens, UniProt P08908); experiment: Binding affinity to human 5HT1A by Cerep protocol based assay
# T1 sequence (P08908 whole entry): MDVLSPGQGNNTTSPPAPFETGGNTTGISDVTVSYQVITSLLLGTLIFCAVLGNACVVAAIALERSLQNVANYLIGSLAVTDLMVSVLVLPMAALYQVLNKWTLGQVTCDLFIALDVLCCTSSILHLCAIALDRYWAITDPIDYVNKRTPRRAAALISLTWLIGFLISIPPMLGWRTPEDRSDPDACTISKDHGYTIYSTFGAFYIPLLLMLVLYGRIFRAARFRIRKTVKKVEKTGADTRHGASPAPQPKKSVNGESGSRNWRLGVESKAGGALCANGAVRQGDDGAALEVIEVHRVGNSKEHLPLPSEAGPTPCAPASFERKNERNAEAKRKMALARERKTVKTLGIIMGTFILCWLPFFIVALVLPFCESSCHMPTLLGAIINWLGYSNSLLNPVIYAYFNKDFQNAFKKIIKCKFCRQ
# Mus musculus [6] = experiment: In-vivo displacement of [125I]SB 207710 from 5HT4R in mouse brain hemispheres at 50 ug/kg, iv by autoradiography; assay type: functional, organism-based
# In short: (§2)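 One mouse dosed intravenously with saline carrying competitor at 50 µg/kg together with 30 µCi [125I]1 (146 Ci/mmol). CO2 sacrifice; 20 µm cryosections taken from 5-HT4R-rich regions (striatum, accumbens nucleus, olfactory tubercles), exposed overnight on phosphorimaging plates and scanned.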
# Mus musculus [7] = experiment: In-vivo displacement of [125I]SB 207710 from 5HT4R in mouse olfactory tubercles at 50 ug/kg, iv by autoradiography; assay type: functional, organism-based; conditions: Olfactory tubercle; in short: as §2
# [8] = target: 5-hydroxytryptamine receptor 4 (Rattus norvegicus) (UniProt Q62758); experiment: Displacement of [125I]SB 207710 from 5HT4R in rat brain cortex at 1 nM incubated for 30 mins by autoradiography; assay type: tissue-based
# In short: (§3)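 Frozen rat brain coronal sections (striatum/accumbens level) preincubated 5 min in 50 mM Tris-HCl pH 7.4, then incubated 30 min at room temperature with 100 pM [125I]1 plus competitor (1, 10, 100, 1000 pM). Three 5-min ice-cold buffer washes and a water dip, then drying; phosphorimaging after overnight exposure.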
# [9] = target: 5-hydroxytryptamine receptor 7 (Homo sapiens, UniProt P34969); experiment: Binding affinity to human 5HT7 by Cerep protocol based assay
# [10] = target: 5-hydroxytryptamine receptor 5A (Homo sapiens, UniProt P47898); experiment: Binding affinity to human 5HT5A by Cerep protocol based assay
# [11] = target: 5-hydroxytryptamine receptor 6 (Homo sapiens, UniProt P50406); experiment: Binding affinity to human 5HT6 by Cerep protocol based assay
# [12] = target: 5-hydroxytryptamine receptor 4 (Rattus norvegicus) (UniProt Q62758); experiment: Displacement of [125I]SB 207710 from 5HT4R in rat brain cortex at 10 pM incubated for 30 mins by autoradiography; assay type: tissue-based; in short: as §3
# [13] = target: T2, 5-hydroxytryptamine receptor 3A (Homo sapiens, UniProt P46098); experiment: Binding affinity to human 5HT3 by Cerep protocol based assay
# T2 sequence (P46098 whole entry): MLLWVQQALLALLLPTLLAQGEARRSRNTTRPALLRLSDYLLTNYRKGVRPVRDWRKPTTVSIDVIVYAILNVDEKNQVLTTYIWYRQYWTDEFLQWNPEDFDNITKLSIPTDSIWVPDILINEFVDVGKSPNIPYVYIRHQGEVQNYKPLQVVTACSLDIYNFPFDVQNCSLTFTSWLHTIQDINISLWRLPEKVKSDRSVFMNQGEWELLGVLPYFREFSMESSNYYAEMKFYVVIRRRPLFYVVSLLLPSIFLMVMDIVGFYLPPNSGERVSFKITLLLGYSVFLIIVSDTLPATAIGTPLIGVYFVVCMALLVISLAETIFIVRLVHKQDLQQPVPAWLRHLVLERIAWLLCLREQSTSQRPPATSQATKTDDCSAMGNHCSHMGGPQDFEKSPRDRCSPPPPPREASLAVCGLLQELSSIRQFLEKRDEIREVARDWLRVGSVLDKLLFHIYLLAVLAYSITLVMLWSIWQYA
# [14] = target: T3, 5-hydroxytryptamine receptor 2C (Homo sapiens, UniProt P28335); experiment: Binding affinity to human 5HT2C by Cerep protocol based assay
# T3 sequence (P28335 whole entry): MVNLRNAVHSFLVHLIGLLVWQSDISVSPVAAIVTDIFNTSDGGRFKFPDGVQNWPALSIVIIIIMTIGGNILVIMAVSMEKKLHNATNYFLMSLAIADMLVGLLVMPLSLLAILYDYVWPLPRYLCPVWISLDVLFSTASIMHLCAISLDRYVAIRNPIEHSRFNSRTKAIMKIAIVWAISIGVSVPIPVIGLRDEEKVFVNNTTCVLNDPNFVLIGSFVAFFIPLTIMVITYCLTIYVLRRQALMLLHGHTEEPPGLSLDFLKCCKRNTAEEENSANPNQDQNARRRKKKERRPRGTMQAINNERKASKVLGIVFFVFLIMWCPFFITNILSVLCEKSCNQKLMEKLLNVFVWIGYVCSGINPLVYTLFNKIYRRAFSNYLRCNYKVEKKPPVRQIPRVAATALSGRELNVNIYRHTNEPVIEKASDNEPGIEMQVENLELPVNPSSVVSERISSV
# [15] = target: 5-hydroxytryptamine receptor 2B (Homo sapiens, UniProt P41595); experiment: Binding affinity to human 5HT2B by Cerep protocol based assay
# [16] = target: 5-hydroxytryptamine receptor 1D (Homo sapiens, UniProt P28221); experiment: Binding affinity to human 5HT1D by Cerep protocol based assay
# [17] = target: 5-hydroxytryptamine receptor 1B (Homo sapiens, UniProt P28222); experiment: Binding affinity to human 5HT1B by Cerep protocol based assay
# [18] = target: T4, 5-hydroxytryptamine receptor 4 (Homo sapiens, UniProt Q13639); experiment: Displacement of radioligand from human 5HT4R by Cerep protocol based assay
# [19] = target: T4, 5-hydroxytryptamine receptor 4; experiment: Displacement of [3H]GR113808 from human recombinant 5HT4R expressed in HEK293T cells; assay type: cell-based, HEK-293T
# [20] = target: T4, 5-hydroxytryptamine receptor 4
# [21] = target: T4, 5-hydroxytryptamine receptor 4; remark: listed apart in the source
# [22] = target: 5-hydroxytryptamine receptor 1E (Homo sapiens, UniProt P28566); experiment: Binding affinity to human 5HT1E by Cerep protocol based assay
# 5-hydroxytryptamine receptor 1E, sequence (P28566 whole entry): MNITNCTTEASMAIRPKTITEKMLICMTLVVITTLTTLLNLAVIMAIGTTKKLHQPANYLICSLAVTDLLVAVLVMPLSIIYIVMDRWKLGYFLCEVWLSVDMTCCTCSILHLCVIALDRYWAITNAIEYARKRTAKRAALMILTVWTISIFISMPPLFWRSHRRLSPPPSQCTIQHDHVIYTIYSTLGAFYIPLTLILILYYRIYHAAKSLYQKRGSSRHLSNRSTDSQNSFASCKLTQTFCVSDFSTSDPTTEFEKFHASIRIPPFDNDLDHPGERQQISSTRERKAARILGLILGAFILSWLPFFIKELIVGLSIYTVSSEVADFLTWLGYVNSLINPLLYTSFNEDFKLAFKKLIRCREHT
# 5-hydroxytryptamine receptor 2A, sequence (P28223 whole entry): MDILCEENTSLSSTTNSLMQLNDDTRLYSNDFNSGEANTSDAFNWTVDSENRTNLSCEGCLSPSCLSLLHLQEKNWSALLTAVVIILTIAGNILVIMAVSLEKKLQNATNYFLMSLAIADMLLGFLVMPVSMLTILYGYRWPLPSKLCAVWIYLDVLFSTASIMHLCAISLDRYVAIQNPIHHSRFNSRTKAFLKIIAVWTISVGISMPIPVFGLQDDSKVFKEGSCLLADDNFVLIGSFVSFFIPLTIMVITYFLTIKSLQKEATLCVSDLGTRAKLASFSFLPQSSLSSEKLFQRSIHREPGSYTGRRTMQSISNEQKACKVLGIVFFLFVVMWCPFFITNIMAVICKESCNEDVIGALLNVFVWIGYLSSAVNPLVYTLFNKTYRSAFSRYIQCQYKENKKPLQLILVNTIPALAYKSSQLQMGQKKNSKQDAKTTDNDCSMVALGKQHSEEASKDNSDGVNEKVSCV
# 5-hydroxytryptamine receptor 7, sequence (P34969 whole entry): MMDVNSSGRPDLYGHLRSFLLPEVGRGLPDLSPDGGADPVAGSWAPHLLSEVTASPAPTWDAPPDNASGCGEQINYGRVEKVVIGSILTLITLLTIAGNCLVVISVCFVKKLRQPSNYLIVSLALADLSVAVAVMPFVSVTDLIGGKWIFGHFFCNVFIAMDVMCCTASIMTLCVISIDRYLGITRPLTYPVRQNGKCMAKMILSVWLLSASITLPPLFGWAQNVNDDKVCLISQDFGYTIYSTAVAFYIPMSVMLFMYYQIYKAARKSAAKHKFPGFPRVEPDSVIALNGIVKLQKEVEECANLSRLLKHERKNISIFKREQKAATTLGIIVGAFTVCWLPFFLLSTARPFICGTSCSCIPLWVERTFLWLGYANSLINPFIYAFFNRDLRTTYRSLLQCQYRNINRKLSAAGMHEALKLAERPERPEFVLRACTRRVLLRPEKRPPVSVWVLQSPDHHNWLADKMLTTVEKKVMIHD
# 5-hydroxytryptamine receptor 1D, sequence (P28221 whole entry): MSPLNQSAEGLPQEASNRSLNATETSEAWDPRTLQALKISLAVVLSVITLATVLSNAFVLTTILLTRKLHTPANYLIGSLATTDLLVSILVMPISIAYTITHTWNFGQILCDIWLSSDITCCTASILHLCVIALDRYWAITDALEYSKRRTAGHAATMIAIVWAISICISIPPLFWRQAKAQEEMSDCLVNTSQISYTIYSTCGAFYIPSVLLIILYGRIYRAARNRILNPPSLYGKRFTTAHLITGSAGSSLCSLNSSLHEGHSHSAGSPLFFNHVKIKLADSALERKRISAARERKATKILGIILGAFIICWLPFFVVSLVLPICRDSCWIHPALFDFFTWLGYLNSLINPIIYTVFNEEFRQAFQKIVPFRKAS
# 5-hydroxytryptamine receptor 5A, sequence (P47898 whole entry): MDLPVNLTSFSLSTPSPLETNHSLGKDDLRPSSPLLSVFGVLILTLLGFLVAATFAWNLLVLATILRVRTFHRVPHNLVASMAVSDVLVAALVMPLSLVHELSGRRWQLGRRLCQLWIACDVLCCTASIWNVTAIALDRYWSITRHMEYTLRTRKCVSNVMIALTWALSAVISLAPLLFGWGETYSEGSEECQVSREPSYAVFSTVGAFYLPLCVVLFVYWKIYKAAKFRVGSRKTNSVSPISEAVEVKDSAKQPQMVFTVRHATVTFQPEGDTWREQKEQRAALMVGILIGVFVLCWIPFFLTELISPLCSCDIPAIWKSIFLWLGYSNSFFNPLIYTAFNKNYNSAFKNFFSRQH
# 5-hydroxytryptamine receptor 2B, sequence (P41595 whole entry): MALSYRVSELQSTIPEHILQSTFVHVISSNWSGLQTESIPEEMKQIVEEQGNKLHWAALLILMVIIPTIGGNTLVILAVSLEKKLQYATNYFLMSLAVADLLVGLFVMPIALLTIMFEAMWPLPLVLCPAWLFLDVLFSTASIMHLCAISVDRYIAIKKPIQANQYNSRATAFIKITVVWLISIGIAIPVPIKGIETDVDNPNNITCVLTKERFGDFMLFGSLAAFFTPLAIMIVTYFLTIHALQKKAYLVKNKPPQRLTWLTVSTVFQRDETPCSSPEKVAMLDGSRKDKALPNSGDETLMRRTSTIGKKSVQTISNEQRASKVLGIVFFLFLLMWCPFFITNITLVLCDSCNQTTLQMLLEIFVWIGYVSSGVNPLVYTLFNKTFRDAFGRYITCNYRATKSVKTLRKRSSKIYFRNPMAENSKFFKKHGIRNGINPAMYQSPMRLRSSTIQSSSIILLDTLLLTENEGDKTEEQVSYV
# 5-hydroxytryptamine receptor 4 (Cavia porcellus, UniProt O70528), sequence (O70528 whole entry): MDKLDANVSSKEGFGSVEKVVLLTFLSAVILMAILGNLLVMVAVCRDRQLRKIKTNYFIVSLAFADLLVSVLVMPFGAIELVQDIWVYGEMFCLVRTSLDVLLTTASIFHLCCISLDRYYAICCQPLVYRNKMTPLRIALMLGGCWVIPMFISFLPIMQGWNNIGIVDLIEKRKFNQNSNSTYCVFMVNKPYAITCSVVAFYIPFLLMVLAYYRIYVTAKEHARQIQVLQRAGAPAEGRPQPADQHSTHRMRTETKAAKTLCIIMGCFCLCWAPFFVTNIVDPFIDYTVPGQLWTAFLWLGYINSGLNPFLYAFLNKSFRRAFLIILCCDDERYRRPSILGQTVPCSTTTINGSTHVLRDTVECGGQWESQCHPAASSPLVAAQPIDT
# 5-hydroxytryptamine receptor 4 (Cavia porcellus), sequence (O70528 whole entry): as above
# 5-hydroxytryptamine receptor 1B, sequence (P28222 whole entry): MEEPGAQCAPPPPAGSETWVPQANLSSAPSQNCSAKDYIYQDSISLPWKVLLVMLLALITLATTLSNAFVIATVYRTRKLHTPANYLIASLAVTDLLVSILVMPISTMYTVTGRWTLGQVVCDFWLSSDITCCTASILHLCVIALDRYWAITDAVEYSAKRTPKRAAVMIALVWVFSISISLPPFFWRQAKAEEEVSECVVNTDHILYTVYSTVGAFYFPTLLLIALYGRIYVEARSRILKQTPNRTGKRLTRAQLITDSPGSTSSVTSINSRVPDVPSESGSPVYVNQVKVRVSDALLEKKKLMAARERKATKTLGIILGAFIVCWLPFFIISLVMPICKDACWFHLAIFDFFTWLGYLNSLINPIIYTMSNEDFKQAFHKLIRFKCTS
# T4 sequence (Q13639 whole entry): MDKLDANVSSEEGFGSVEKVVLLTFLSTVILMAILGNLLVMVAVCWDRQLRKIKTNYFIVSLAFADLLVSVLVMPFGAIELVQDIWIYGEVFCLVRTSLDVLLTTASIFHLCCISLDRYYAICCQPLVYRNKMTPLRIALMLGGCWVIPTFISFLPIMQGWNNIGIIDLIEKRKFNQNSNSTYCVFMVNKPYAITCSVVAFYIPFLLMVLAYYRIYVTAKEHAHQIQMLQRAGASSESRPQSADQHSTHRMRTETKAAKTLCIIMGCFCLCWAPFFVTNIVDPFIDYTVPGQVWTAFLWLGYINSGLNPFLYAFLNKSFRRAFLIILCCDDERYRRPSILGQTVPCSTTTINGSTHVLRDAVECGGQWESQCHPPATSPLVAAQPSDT
# 5-hydroxytryptamine receptor 6, sequence (P50406 whole entry): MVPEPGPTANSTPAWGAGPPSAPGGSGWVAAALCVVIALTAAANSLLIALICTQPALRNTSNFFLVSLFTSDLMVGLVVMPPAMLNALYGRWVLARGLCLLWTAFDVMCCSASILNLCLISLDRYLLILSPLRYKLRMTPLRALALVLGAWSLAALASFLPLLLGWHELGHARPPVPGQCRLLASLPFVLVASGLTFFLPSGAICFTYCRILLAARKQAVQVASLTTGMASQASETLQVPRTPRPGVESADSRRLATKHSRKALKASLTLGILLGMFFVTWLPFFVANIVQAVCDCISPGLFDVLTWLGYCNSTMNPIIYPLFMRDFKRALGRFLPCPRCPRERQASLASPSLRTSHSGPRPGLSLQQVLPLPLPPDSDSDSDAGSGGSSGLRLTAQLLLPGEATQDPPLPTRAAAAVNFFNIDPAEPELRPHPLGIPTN
# 5-hydroxytryptamine receptor 4 (Rattus norvegicus), sequence (Q62758 whole entry): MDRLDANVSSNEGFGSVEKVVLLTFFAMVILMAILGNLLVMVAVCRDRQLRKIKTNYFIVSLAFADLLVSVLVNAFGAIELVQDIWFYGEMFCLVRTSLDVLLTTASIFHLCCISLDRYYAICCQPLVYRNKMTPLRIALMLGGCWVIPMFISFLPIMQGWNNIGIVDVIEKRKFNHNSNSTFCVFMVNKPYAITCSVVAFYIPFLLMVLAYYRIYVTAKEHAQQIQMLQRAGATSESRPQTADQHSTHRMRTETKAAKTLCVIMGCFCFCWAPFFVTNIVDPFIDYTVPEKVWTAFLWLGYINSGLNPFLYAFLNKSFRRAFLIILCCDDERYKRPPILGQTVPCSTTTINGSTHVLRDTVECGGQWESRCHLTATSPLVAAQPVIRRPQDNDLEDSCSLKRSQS
compound,measurement,setting,value
CCCN1CCC(COc2nc3ccccc3c3ccccc23)CC1,Ki,[1],51.5 nM
CCCN1CCC(COc2nc3ccccc3c3ccc(OC)cc23)CC1,inhibition,[2],85%
same,inhibition,[3],0%
CCCN1CCC(COc2nc3c(I)cccc3c3ncccc23)CC1,Ki,[4],1820 nM
same,Ki,[5],5630 nM
CCCN1CCC(COc2nc3c(C)cccc3c3ccccc23)CC1,Ki,[1],100 nM
same,inhibition,[2],100%
same,inhibition,[3],0%
CCCN1CCC(COc2nc3ccccc3c3ccc([N+](=O)[O-])cc23)CC1,inhibition,[2],54%
same,inhibition,[3],0%
Fc1cccc2c1nc(OCC1CCN(CCCc3ccc(I)cc3)CC1)c1cccnc12,Activity,Mus musculus [6],Active
same,Activity,Mus musculus [7],Active
same,Activity,[8],Active
same,Ki,[9],150 nM
same,Ki,[10],1700 nM
same,Ki,[11],> 10000 nM
same,Activity,[12],Active
same,Ki,[13],410 nM
same,Ki,[14],400 nM
same,Ki,[15],340 nM
same,Ki,[4],810 nM
same,Ki,[16],> 10000 nM
same,Ki,[5],680 nM
same,Ki,[17],> 10000 nM
same,Ki,[18],0.23 nM
same,Ki,[1],2.5 nM
same,inhibition,[2],100%
same,inhibition,[3],94%
CCCN1CCC(COc2nc3ccccc3c3cnccc23)CC1,Ki,[1],22.8 nM
same,Ki,[19],403 nM
same,inhibition,[2],100%
same,inhibition,[3],50%
CCCN1CCC(COc2nc3ccccc3c3ccc(F)cc23)CC1,Ki,[1],154 nM
same,inhibition,[2],90%
same,inhibition,[3],4%
CCCN1CCC(COc2nc3cc(C)ccc3c3ccccc23)CC1,Ki,[1],691 nM
CCCN1CCC(COc2nc3ccccc3c3cc(F)ccc23)CC1,Ki,[1],209 nM
CCCN1CCC(COc2nc3ccccc3c3cccc(F)c23)CC1,Ki,[1],21.6 nM
CCCN1CCC(COc2nc3ccc(F)cc3c3ccccc23)CC1,inhibition,[2],47%
same,inhibition,[3],0%
CCCN1CCC(COc2nc3cc(Cl)ccc3c3ccccc23)CC1,inhibition,[2],85%
same,inhibition,[3],0%
CCCN1CCC(COc2nc3ccc(C)cc3c3ccccc23)CC1,Ki,[1],246 nM
CCCN1CCC(COc2nc3c(Cl)cccc3c3ccccc23)CC1,Ki,[1],21.9 nM
same,Ki,[19],5 nM
same,inhibition,[2],100%
same,inhibition,[3],24%
same,EC50,[20],251 nM
CCCN1CCC(COc2nc3cc(F)ccc3c3ccccc23)CC1,Ki,[1],101 nM
same,Ki,[19],33 nM
CCCN1CCC(COc2nc3c(F)cccc3c3ncccc23)CC1,Ki,[18],0.04 nM
same,Ki,[1],2.2 nM
same,inhibition,[2],100%
same,inhibition,[3],98%
same,pKb,[21],10.6
CCCN1CCC(COc2nc3cc(OC)ccc3c3ccccc23)CC1,Ki,[1],1900 nM
CCCN1CCC(COc2nc3ccccc3c3ncccc23)CC1,Ki,[9],> 10000 nM
same,Ki,[10],> 10000 nM
same,Ki,[11],> 10000 nM
same,Ki,[13],680 nM
same,Ki,[14],2790 nM
same,Ki,[15],627 nM
same,Ki,[4],> 10000 nM
same,Ki,[16],> 10000 nM
same,Ki,[22],> 10000 nM
same,Ki,[5],> 10000 nM
same,Ki,[17],> 10000 nM
same,Ki,[1],13.1 nM
same,Ki,[19],7.5 nM
same,inhibition,[2],96%
same,inhibition,[3],64%
same,EC50,[20],10 nM
CCCN1CCC(COc2nc3ccccc3c3cc(C)ccc23)CC1,inhibition,[2],28%
same,inhibition,[3],0%
Ic1ccc(CCCN2CCC(COc3nc4ccccc4c4ccccc34)CC2)cc1,Ki,[1],115 nM
same,inhibition,[2],100%
same,inhibition,[3],3%
CCCN1CCC(COc2nc3ccc(OC)cc3c3ccccc23)CC1,Ki,[1],233 nM
CCCN1CCC(COc2nc3c(OC)cccc3c3ccccc23)CC1,Ki,[9],3470 nM
same,Ki,[10],> 10000 nM
same,Ki,[11],> 10000 nM
same,Ki,[13],> 10000 nM
same,Ki,[14],> 10000 nM
same,Ki,[15],29.3 nM
same,Ki,[4],5960 nM
same,Ki,[16],2570 nM
same,Ki,[22],> 10000 nM
same,Ki,[5],> 10000 nM
same,Ki,[17],> 10000 nM
same,Ki,[1],35 nM
same,Ki,[19],17 nM
same,inhibition,[2],100%
same,inhibition,[3],22%
same,EC50,[20],79.4 nM
CCCN1CCC(COc2nc3c(I)cccc3c3ccccc23)CC1,Ki,[9],153 nM
same,Ki,[10],5810 nM
same,Ki,[11],> 10000 nM
same,Ki,[13],1310 nM
same,Ki,[14],772 nM
same,Ki,[15],162 nM
same,Ki,[4],1020 nM
same,Ki,[16],> 10000 nM
same,Ki,[22],> 10000 nM
same,Ki,[5],> 10000 nM
same,Ki,[17],> 10000 nM
same,Ki,[18],1.2 nM
same,Ki,[1],13.5 nM
same,inhibition,[2],100%
same,inhibition,[3],0%
CCCN1CCC(COc2nc3ccc(Cl)cc3c3ccccc23)CC1,inhibition,[2],27%
same,inhibition,[3],0%
